Measured values: ChEMBL document CHEMBL4706575, “Nonpeptidic quinazolinone derivatives as dual nucleotide-binding oligomerization domain-like receptor 1/2 antagonists for adjuvant cancer chemotherapy” (Eur J Med Chem, 2020)

Legend:
[1] = Half life in mouse liver microsomes at 1.25 uM preincubated for 5 mins followed by NADPH generating system addition and measured for 120 mins by LC-MS/MS analysis; type: ADME, Microsome
Outline: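 Mouse liver microsomes (1.25 mg/mL protein) in 100 mM phosphate pH 7.4 with 1.25 µM compound, preincubated 5 min at 37 °C. Reaction started with NADPH-generating system (1 mM NADP, 10 mM MgCl2, 10 mM G6P, 0.5 U/mL G6PDH). Sampled at 0–120 min, quenched with MeOH/ACN 1:1, analysed by LC-MS/MS.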

[2] = target: T1, Nucleotide-binding oligomerization domain-containing protein 1 (Homo sapiens, UniProt Q9Y239); experiment: Antagonist activity at NOD1 in HEK-Blue hNOD1 cells assessed as inhibition of C12-iE-DAP-induced NFkappaB activation-mediated SEAP release preincubated for 3 hrs followed by C12-iE-DAP addition and measured after 20 hrs by spectrophotometric method; type: cell-based
T1 sequence (Q9Y239 whole entry): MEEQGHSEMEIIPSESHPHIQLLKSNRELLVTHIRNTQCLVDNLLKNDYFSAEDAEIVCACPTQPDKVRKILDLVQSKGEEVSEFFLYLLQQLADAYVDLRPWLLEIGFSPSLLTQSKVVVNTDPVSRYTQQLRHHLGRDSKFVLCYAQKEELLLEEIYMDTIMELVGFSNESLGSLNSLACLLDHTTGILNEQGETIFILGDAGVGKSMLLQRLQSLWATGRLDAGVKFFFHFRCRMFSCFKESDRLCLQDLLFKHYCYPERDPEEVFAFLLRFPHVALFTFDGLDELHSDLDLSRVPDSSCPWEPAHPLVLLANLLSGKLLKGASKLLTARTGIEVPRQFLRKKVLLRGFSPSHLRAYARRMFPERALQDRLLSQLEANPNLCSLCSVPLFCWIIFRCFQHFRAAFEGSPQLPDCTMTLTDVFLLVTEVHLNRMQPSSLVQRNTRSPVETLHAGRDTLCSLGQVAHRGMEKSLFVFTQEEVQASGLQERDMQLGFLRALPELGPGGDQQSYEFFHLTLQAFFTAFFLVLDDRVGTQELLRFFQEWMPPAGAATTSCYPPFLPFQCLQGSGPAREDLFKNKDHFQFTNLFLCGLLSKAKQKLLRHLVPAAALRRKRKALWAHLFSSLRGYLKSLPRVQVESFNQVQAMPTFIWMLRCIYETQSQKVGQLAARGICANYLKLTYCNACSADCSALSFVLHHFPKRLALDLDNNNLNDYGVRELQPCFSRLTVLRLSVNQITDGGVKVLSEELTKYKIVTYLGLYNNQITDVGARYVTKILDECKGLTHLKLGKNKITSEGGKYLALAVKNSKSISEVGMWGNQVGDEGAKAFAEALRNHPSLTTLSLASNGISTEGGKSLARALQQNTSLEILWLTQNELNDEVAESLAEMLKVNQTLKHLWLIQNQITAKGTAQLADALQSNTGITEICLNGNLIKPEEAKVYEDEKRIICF

[3] = target: T2, Nucleotide-binding oligomerization domain-containing protein 1 (Homo sapiens) (UniProt Q9Y239); experiment: Antagonist activity at NOD1 in HEK-Blue hNOD1 cells assessed as inhibition of C12-iE-DAP-induced NFkappaB activation-mediated SEAP release at 5 uM preincubated for 3 hrs followed by C12-iE-DAP addition and measured after 20 hrs by spectrophotometric method relative to control; type: cell-based; settings: time 23.0 hrs
T2 sequence (whole entry): T1 sequence (Q9Y239 whole entry)

[4] = target: T3, Nucleotide-binding oligomerization domain-containing protein 2 (Homo sapiens, UniProt Q9HC29); experiment: Antagonist activity at recombinant human NOD2 expressed in HEK293 cells assessed as inhibition of MDP-induced IL8 release measured after 24 hrs by HTRF assay; type: cell-based
[5] = target: T3, Nucleotide-binding oligomerization domain-containing protein 2; experiment: Antagonist activity at NOD2 in HEK-Blue hNOD2 cells assessed as inhibition of MDP-induced NFkappaB activation-mediated SEAP release at 5 uM preincubated for 3 hrs followed by MDP addition and measured after 20 hrs by spectrophotometric method relative to control; type: cell-based; settings: time 23.0 hrs
[6] = target: T3, Nucleotide-binding oligomerization domain-containing protein 2; experiment: Antagonist activity at NOD2 in HEK-Blue hNOD2 cells assessed as inhibition of MDP-induced NFkappaB activation-mediated SEAP release preincubated for 3 hrs followed by MDP addition and measured after 20 hrs by spectrophotometric method; type: cell-based
Outline: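 HEK-Blue hNOD2 cells preincubated 3 h with a range of concentrations, then MDP 100 ng/mL for 20 h. SEAP quantified. SRB assay run to exclude cytotoxicity. IC50 by nonlinear semi-logarithmic fit, mean ± SD, n = 3.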

T3 sequence (Q9HC29 whole entry, the tested form may be a part): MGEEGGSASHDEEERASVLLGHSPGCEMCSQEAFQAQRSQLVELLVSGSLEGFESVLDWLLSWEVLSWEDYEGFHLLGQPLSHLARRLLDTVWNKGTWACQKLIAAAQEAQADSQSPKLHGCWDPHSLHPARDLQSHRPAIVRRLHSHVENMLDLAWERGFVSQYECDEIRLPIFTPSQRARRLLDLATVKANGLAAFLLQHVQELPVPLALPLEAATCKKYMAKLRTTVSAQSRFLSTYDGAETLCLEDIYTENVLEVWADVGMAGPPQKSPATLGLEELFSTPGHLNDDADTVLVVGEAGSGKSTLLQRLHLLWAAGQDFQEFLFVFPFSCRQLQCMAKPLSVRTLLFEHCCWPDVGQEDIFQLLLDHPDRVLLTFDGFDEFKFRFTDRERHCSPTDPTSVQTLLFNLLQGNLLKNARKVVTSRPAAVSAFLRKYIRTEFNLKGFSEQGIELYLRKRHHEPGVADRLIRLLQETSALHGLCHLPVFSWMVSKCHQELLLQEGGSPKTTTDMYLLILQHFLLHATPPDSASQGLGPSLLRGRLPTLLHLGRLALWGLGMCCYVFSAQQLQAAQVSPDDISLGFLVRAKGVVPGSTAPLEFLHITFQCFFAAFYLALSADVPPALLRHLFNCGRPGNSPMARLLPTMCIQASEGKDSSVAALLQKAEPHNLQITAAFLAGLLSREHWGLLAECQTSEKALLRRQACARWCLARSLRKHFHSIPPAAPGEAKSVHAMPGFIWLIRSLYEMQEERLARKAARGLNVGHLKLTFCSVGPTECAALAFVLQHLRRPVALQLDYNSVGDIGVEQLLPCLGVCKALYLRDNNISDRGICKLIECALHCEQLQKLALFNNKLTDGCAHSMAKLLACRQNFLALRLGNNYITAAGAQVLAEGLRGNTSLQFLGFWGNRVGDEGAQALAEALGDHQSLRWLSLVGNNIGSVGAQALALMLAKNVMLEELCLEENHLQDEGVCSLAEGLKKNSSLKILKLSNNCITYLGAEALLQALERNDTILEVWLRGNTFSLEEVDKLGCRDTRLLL

SMILES | IC50 [2] | inhibition ([3]; filed as antagonist) | inhibition [3] | other results
O=C(NCCOCc1ccc(C(F)(F)F)cc1)c1cc2nc[nH]c(=O)c2cc1-c1cccc(Cl)c1 | 1.34 µM | 64.4% | – | half-life at 1.25 µM [1]: 22.9 min
COC(=O)Cn1cnc2cc(NC(=O)CCCOc3ccc(C(F)(F)F)cc3)c(Oc3cccc(N4CCOCC4)c3)cc2c1=O | 1.38 µM | 91.2% | – | half-life at 1.25 µM [1]: 9.6 min
CCc1ccc(S(=O)(=O)Nc2cc(-n3c(C)nc4ccccc4c3=O)ccc2F)s1 | – | – | – | IC50 [4]: > 50 µM
COC(=O)Cn1cnc2cc(NC(=O)COCc3ccc(C(F)(F)F)cc3)c(Oc3ccccc3N(C)C)cc2c1=O | 1.65 µM | 87.9% | – | –
COC(=O)Cn1cnc2cc(NC(=O)COCc3ccc(C(F)(F)F)cc3)c(Oc3ccccc3)cc2c1=O | – | 50.2% | – | –
COC(=O)Cn1cnc2cc(C(=O)NCCCc3ccccc3)c(-c3cccc(F)c3)cc2c1=O | – | – | -0.98% | –
O=C(NCCCc1ccc(Cl)cc1)c1cc2nc[nH]c(=O)c2cc1-c1cccc(Cl)c1 | – | 41.5% | – | –
COC(=O)Cn1cnc2cc(NC(=O)COCc3ccc(F)cc3)c(Oc3cccc(N(C)C)c3)cc2c1=O | – | – | 33.4% | inhibition ([5]; filed as antagonist): 42.5%
COC(=O)Cn1cnc2cc(NC(=O)CCCOc3ccc(C(F)(F)F)cc3)c(Oc3ccc(N(C)C)cc3)cc2c1=O | 3.87 µM | 68.4% | – | –
COC(=O)Cn1cnc2cc(C(=O)NCCCOc3ccc(C(F)(F)F)cc3)c(-c3cccc(Cl)c3)cc2c1=O | 0.89 µM | 89.6% | – | IC50 [6]: 1 µM
COC(=O)Cn1cnc2cc(NC(=O)c3ccc(C#N)cc3)c(Oc3cccc(N(C)C)c3)cc2c1=O | – | – | 13.1% | –
CN(C)c1cccc(Oc2cc3c(=O)[nH]cnc3cc2NC(=O)c2ccc(C#N)cc2)c1 | – | – | 19.4% | inhibition [5]: 13.1%
COC(=O)Cn1cnc2cc(C(=O)NCCOCc3ccc(C(F)(F)F)cc3)c(-c3cccc(Cl)c3)cc2c1=O | 1.12 µM | 82.4% | – | –
COC(=O)Cn1cnc2cc(NC(=O)c3ccc(C(F)(F)F)cc3)c(Oc3cccc(N(C)C)c3)cc2c1=O | – | – | 31.7% | –
CN(C)c1cccc(Oc2cc3c(=O)n(CC(=O)N4CCCCC4)cnc3cc2NC(=O)COCc2ccc(C(F)(F)F)cc2)c1 | 0.26 µM | 87.5% | – | inhibition ([5]; filed as antagonist): 92.4%; IC50 [6]: 1.75 µM
COC(=O)Cn1cnc2cc(NC(=O)COCc3ccccc3)c(Oc3cccc(N(C)C)c3)cc2c1=O | – | 47.6% | – | inhibition [5]: 35%
O=C(NCCOCc1ccc(C(F)(F)F)cc1)c1cc2nc[nH]c(=O)c2cc1-c1cccc(C(F)(F)F)c1 | 4.39 µM | 72.4% | – | –
COC(=O)Cn1cnc2cc(NC(=O)COCc3ccc(C(F)(F)F)cc3)c(Oc3cccc(N(C)C)c3)cc2c1=O | 1.15 µM | 85.4% | – | inhibition ([5]; filed as antagonist): 76.9%; IC50 [6]: 0.99 µM
O=C(O)Cn1cnc2cc(C(=O)NCCCOc3ccc(C(F)(F)F)cc3)c(-c3cccc(Cl)c3)cc2c1=O | – | – | 22% | half-life at 1.25 µM [1]: 22.9 min
O=C(CCCOc1ccc(C(F)(F)F)cc1)Nc1cc2nc[nH]c(=O)c2cc1Oc1cccc(N2CCOCC2)c1 | 2.48 µM | 65.4% | – | half-life at 1.25 µM [1]: 10.1 min
O=C(NCCCc1ccc(Cl)cc1)c1cc2nc[nH]c(=O)c2cc1-c1cccc(C(F)(F)F)c1 | – | – | 35% | –
O=C(NCCCc1ccccc1)c1cc2nc[nH]c(=O)c2cc1-c1cccc(C(F)(F)F)c1 | – | – | 4.06% | –
COC(=O)Cn1cnc2cc(NC(=O)CCCOc3ccc(C(F)(F)F)cc3)c(Oc3ccccc3)cc2c1=O | – | – | 28.2% | –
